ChEMBL document CHEMBL4177662, “Phosphamide-containing diphenylpyrimidine analogues (PA-DPPYs) as potent focal adhesion kinase (FAK) inhibitors with enhanced activity against pancreatic cancer cell lines” (Bioorg Med Chem, 2017)
pIC50: −log10 of the molar value.

Legend:
ASPC1 [1] = assay: Antiproliferative activity against human Aspc-1 cells assessed as cell viability at 4 uM after 72 hrs by MTT assay (reference value: 97%); assay type: functional; details: ASPC1, 72 h, read-out: Activity
ASPC1 [2] = assay: Cell cycle arrest in human Aspc-1 cells assessed as accumulation at G2/M phase at 5 uM after 72 hrs by propidium iodide staining-based flow cytometry (reference value: 0.89%); assay type: functional
ASPC1 [3] = assay: Antiproliferative activity against human Aspc-1 cells assessed as cell viability at 0.5 uM after 24 hrs by MTT assay (reference value: 100%); assay type: functional; details: ASPC1, 24 h, read-out: Activity
ASPC1 [4] = assay: Induction of apoptosis in human Aspc-1 cells assessed as viable cells at 10 uM after 72 hrs by Annexin V-FITC/propidium iodide staining-based flow cytometry (reference value: 100%); assay type: functional; details: ASPC1, 72 h, read-out: Activity
How it was run: (§1)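 AsPC-1 cells (3 to 5×10^5 per well) were treated with DMSO solvent control or compound for 72 h in medium with 5% FBS. Cells were then stained with Annexin V-FITC and propidium iodide and analysed by flow cytometry. One representative experiment shown.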

PANC-1 (human) [5] = assay: Antiproliferative activity against human PANC-1 cells assessed as cell viability at 8 uM after 72 hrs by MTT assay (reference value: 97%); details: PANC-1, 72 h
[6] = target: Tyrosine-protein kinase BTK (Homo sapiens) (UniProt Q06187); assay: Inhibition of recombinant full length His-tagged human BTK cytoplasmic domain expressed in baculovirus expression system at 100 nM relative to control
How it was run: (§2)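 Percent inhibition of kinase activity at a single 100 nM test concentration, from an outsourced biochemical profiling screen.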

[7] = system: Epidermal growth factor receptor (Homo sapiens), P00533 [T790M]; assay: Inhibition of recombinant GST-tagged human EGFR cytoplasmic domain (668 to 1210 residues) T790M mutant expressed in baculovirus expression system at 100 nM relative to control
How it was run: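 Part of a small kinase-panel profile run by an outsourced biochemical profiling service. The test compound was given at a single concentration of 100 nM, and activity was reported as percent inhibition rate.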

ASPC1 [8] = assay: Cell cycle arrest in human Aspc-1 cells assessed as accumulation at G2/M phase at 2.5 uM after 72 hrs by propidium iodide staining-based flow cytometry (reference value: 0.89%); assay type: functional
BXPC-3 [9] = assay: Antiproliferative activity against human BxPC3 cells assessed as cell viability at 4 uM after 24 hrs by MTT assay (reference value: 100%); assay type: functional; details: BXPC-3, 24 h, read-out: Activity
BXPC-3 [10] = assay: Antiproliferative activity against human BxPC3 cells assessed as cell viability at 0.5 uM after 72 hrs by MTT assay (reference value: 97%); assay type: functional; details: BXPC-3, 72 h, read-out: Activity
PANC-1 (human) [11] = assay: Antiproliferative activity against human PANC-1 cells assessed as cell viability at 4 uM after 48 hrs by MTT assay (reference value: 98.8%); details: PANC-1, 48 h
ASPC1 [12] = assay: Induction of apoptosis in human Aspc-1 cells assessed as late apoptotic cells at 2.5 uM after 72 hrs by Annexin V-FITC/propidium iodide staining-based flow cytometry (reference value: 0%); assay type: functional; how it was run: as §1
ASPC1 [13] = assay: Cell cycle arrest in human Aspc-1 cells assessed as accumulation at G0/G1 phase at 2.5 uM after 72 hrs by propidium iodide staining-based flow cytometry (reference value: 39.41%); assay type: functional
ASPC1 [14] = assay: Induction of apoptosis in human Aspc-1 cells assessed as early apoptotic cells at 2.5 uM after 72 hrs by Annexin V-FITC/propidium iodide staining-based flow cytometry (reference value: 0%); assay type: functional; how it was run: as §1
ASPC1 [15] = assay: Induction of apoptosis in human Aspc-1 cells assessed as early apoptotic cells at 5 uM after 72 hrs by Annexin V-FITC/propidium iodide staining-based flow cytometry (reference value: 0%); assay type: functional; how it was run: as §1
ASPC1 [16] = assay: Cell cycle arrest in human Aspc-1 cells assessed as accumulation at S phase at 1 uM after 72 hrs by propidium iodide staining-based flow cytometry (reference value: 59.70%); assay type: functional
BXPC-3 [17] = assay: Antiproliferative activity against human BxPC3 cells assessed as cell viability at 0.5 uM after 48 hrs by MTT assay (reference value: 98.8%); assay type: functional; details: BXPC-3, 48 h, read-out: Activity
ASPC1 [18] = assay: Antiproliferative activity against human Aspc-1 cells assessed as cell viability at 8 uM after 72 hrs by MTT assay (reference value: 97%); assay type: functional; details: ASPC1, 72 h, read-out: Activity
PANC-1 (human) [19] = assay: Antiproliferative activity against human PANC-1 cells assessed as cell viability at 4 uM after 72 hrs by MTT assay (reference value: 97%); details: PANC-1, 72 h
ASPC1 [20] = assay: Induction of apoptosis in human Aspc-1 cells assessed as early apoptotic cells at 10 uM after 72 hrs by Annexin V-FITC/propidium iodide staining-based flow cytometry (reference value: 0%); assay type: functional; how it was run: as §1
ASPC1 [21] = assay: Induction of apoptosis in human Aspc-1 cells assessed as necrotic cells at 2.5 uM after 72 hrs by Annexin V-FITC/propidium iodide staining-based flow cytometry (reference value: 0%); assay type: functional; how it was run: as §1
Focal adhesion kinase 1 [22] = target: T1, Focal adhesion kinase 1 (Homo sapiens, UniProt Q05397); assay: Inhibition of recombinant human N-terminal His-tagged FAK cytoplasmic domain (393 to 698 residues) expressed in baculovirus infected sf9 cells assessed as reduction in autophosphorylation after 60 mins by ADP-Glo kinase assay
How it was run: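 ADP-Glo luminescence assay. The kinase reaction ran in 1× kinase buffer with compound at 1 to 200 nM, for 60 min at room temperature. ADP-Glo reagent was then added to stop the reaction and deplete leftover ATP (40 min, room temperature). Detection reagent converted ADP to ATP for luciferase read-out (30 min). IC50 from curve fitting, mean ± SE of three independent experiments.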
Target sequence in this assay (Q05397 whole entry, the tested form may be a part): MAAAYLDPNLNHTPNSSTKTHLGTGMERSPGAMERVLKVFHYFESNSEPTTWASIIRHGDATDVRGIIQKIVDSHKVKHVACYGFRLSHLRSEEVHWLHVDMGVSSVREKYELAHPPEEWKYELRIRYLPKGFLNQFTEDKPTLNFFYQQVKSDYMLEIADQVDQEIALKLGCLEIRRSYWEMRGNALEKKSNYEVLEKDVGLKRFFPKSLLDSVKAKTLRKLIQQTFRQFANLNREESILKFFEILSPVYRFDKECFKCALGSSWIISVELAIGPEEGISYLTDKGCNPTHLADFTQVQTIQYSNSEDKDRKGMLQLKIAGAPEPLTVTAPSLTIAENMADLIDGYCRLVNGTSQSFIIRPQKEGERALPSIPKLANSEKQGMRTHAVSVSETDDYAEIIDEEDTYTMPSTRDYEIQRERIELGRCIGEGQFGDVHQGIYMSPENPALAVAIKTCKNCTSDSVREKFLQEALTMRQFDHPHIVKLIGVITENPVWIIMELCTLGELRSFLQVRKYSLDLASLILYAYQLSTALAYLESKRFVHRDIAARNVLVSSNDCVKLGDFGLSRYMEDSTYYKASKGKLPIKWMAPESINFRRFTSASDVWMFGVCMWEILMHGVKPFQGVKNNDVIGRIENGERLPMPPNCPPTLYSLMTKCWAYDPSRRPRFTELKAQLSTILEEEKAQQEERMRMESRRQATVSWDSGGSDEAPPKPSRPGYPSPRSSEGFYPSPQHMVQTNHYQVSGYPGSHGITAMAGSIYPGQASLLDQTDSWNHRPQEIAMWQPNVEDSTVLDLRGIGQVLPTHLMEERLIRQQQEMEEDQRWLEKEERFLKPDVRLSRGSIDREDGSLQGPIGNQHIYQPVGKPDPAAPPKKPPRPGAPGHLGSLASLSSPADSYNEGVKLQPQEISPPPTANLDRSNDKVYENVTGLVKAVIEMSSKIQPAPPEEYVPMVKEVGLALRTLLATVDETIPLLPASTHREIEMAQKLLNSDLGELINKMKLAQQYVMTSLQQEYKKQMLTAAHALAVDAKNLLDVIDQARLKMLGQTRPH

ASPC1 [23] = assay: Cell cycle arrest in human Aspc-1 cells assessed as accumulation at G0/G1 phase at 5 uM after 72 hrs by propidium iodide staining-based flow cytometry (reference value: 39.41%); assay type: functional
Focal adhesion kinase 1 [24] = target: T1, Focal adhesion kinase 1; assay: Inhibition of recombinant full length GST-tagged human FAK expressed in baculovirus expression system at 100 nM relative to control
How it was run: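 SelectScreen biochemical kinase profiling service; percent inhibition of each kinase at a single compound concentration of 100 nM.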
Target sequence in this assay (Q05397 2-1052 limits assumed): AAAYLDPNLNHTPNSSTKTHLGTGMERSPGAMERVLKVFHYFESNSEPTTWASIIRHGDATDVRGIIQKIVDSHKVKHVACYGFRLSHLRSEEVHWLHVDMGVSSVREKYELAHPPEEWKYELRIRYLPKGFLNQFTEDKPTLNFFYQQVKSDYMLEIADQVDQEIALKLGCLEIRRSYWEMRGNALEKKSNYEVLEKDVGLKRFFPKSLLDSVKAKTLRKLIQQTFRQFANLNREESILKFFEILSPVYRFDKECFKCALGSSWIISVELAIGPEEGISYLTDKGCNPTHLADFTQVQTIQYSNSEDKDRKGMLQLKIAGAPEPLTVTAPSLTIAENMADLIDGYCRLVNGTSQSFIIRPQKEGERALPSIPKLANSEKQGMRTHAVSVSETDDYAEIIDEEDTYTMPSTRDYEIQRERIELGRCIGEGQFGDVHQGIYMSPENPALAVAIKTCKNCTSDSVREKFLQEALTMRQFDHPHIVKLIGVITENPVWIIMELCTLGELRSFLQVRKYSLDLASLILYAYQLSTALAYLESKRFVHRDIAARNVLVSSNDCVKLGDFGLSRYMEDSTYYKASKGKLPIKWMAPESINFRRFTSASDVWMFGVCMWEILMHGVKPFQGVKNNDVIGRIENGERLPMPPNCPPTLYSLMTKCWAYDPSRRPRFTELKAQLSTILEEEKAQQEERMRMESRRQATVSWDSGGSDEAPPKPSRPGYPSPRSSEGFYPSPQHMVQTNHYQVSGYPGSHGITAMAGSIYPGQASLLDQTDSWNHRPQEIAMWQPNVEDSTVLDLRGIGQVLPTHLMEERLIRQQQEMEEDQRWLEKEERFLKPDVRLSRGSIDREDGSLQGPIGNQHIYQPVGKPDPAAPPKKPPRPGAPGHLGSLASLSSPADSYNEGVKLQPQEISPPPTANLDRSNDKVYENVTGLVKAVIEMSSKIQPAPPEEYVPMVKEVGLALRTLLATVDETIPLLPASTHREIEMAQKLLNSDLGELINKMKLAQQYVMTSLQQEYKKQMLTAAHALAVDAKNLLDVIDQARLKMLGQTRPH

[25] = target: T2, Aurora kinase A (Homo sapiens) (UniProt O14965); assay: Inhibition of recombinant full length His-tagged human Aurora A expressed in baculovirus expression system at 100 nM relative to control; how it was run: as §2
T2 sequence (whole entry): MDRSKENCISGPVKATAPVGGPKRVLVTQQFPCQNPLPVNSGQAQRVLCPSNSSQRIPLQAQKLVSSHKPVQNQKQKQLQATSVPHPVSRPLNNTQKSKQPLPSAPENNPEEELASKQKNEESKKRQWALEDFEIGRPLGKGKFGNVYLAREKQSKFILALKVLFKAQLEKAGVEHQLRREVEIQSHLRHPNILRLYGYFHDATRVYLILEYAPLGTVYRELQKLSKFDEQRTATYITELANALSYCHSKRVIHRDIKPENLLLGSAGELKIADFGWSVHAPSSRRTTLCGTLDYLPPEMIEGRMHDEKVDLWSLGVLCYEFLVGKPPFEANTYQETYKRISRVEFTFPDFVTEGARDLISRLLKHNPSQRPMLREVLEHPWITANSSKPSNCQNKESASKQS

Chain of Epidermal growth factor receptor (Homo sapiens), P00533 [T790M] (P00533 whole entry T790M, the tested form may be a part): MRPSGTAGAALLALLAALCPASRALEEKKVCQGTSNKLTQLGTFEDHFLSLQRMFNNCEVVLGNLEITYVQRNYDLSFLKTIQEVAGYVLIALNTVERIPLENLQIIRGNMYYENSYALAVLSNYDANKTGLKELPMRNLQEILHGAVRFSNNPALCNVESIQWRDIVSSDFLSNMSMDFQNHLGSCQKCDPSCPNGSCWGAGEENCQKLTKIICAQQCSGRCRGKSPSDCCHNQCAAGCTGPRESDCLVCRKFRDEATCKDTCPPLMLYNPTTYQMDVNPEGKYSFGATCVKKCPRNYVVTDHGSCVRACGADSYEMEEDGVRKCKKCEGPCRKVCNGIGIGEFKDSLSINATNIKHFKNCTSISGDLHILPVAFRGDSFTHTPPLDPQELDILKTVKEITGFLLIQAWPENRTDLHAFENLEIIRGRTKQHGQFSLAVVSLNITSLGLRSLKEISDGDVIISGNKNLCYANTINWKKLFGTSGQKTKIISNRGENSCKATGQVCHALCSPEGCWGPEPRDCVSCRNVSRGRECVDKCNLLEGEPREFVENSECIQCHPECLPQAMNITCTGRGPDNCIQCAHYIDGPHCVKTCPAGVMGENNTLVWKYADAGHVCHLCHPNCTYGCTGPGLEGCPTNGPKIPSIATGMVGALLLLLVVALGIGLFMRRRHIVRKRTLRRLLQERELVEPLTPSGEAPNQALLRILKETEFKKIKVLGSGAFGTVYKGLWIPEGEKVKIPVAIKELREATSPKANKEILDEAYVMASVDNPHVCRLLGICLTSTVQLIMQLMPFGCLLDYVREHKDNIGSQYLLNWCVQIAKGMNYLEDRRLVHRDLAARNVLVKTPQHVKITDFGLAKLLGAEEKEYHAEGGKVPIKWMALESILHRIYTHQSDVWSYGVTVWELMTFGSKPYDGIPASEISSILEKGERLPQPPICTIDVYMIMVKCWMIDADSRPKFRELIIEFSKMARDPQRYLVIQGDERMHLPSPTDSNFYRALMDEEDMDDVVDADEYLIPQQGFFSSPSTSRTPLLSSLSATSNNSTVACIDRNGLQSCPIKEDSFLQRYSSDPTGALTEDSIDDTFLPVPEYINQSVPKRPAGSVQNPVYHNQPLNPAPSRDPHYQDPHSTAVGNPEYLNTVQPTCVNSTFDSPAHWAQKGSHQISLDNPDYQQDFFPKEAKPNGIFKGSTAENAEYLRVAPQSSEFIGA
Chain of Tyrosine-protein kinase BTK (Homo sapiens) (Q06187 whole entry, the tested form may be a part): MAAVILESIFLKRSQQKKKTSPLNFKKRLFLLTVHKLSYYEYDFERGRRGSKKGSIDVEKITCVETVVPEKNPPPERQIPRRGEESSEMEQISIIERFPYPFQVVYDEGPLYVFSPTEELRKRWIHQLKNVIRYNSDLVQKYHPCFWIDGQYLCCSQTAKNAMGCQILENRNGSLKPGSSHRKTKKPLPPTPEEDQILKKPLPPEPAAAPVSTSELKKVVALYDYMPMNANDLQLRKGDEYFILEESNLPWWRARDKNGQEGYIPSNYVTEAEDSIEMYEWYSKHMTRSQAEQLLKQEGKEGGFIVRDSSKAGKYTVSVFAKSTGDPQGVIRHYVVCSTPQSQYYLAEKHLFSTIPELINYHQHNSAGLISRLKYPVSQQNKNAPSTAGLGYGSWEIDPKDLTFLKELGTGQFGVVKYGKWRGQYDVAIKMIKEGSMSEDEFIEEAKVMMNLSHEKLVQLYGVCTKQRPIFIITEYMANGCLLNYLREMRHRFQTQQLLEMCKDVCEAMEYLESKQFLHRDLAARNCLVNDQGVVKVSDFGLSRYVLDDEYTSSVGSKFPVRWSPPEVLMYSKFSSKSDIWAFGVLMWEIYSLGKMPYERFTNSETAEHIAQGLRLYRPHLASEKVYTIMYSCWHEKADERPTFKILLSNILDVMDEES

## CCOP(=O)(CCCOc1ccc(Nc2ncc([N+](=O)[O-])c(Nc3ccccc3C(=O)NC)n2)cc1)N1CCOCC1 (stereo not given)
ASPC1 [1]
  viability at 4 µM: 40.8%
ASPC1 [2]
  Activity: 22.11%
ASPC1 [3]
  viability at 0.5 µM: 99.4%
ASPC1 [4]
  viability at 10 µM: 7.7%
PANC-1 (human) [5]
  viability at 8 µM: 18.1%
[6]
  inhibition: 33%
[7]
  inhibition: 45%
ASPC1 [8]
  Activity: 16.54%
BXPC-3 [9]
  viability at 4 µM: 88.5%
BXPC-3 [10]
  viability at 0.5 µM: 69.8%
PANC-1 (human) [11]
  viability at 4 µM: 61.6%
ASPC1 [12]
  Activity: 20.7%
ASPC1 [13]
  Activity: 38.18%
ASPC1 [14]
  Activity: 21%
ASPC1 [15]
  Activity: 16.3%
ASPC1 [16]
  Activity: 48.41%
BXPC-3 [17]
  viability at 0.5 µM: 96.7%
ASPC1 [18]
  viability at 8 µM: 16.8%
PANC-1 (human) [19]
  viability at 4 µM: 58.4%
ASPC1 [20]
  Activity: 16.6%
ASPC1 [21]
  Activity: 2.9%
Focal adhesion kinase 1 [22]
  pIC50: 8.33
ASPC1 [23]
  Activity: 40.06%
Focal adhesion kinase 1 [24]
  inhibition: 92%
[25]
  inhibition: 48%
